Laboratory results as given in ChEMBL document CHEMBL4808167, “Design, Synthesis, and Evaluation of Small Molecule Gαq/11 Protein Inhibitors for the Treatment of Uveal Melanoma” (J Med Chem, 2021).

Assays:
[1] = Antiproliferative activity against human MP41 cells assessed as inhibition of cell growth after 72 hrs by CCK8 assay; type: functional, cell-based; conditions: MP41, 72 h
How it was run: (§1)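 92.1 or MP41 cells in RPMI-1640 with 10% FBS were seeded at 3 × 10³ cells/well. Exposed to serial concentrations for 72 h at 37 °C, 5% CO₂. CCK-8 added for 1−4 h, absorbance read at 450 nm. IC₅₀ from concentration−response curve fit, mean ± SD.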

[2] = biological target: GNAQ/GNA11 (Homo sapiens) (UniProt P50148+P29992); test: Inhibition of Galphaq/11 (unknown origin) expressed in CHO cells coexpressing M1 receptor assessed as reduction in carbachol-induced IP1 accumulation at 10 uM preincubated for 1 hr followed by carbachol stimulation and measured after 1 hr by HTRF assay relative to control; type: cell-based; conditions: time 2.0 hrs
[3] = Antiproliferative activity against human 92.1 cells assessed as inhibition of cell growth after 72 hrs by CCK8 assay; type: functional, cell-based; conditions: Homo sapiens, 921, 72 h; how it was run: as §1

| Structure (SMILES) | IC50 [1] | inhibition [2] | IC50 [3] |
| --- | --- | --- | --- |
| CC(C)C[C@@H]1c2nc(-c3ccccc3)cn2CCN1C(=O)[C@@H](N)CS | 47.7 µM | 50.4% | 64.1 µM |
| CN(C)[C@@H](CS)C(=O)N1CCn2cc(-c3ccccc3)nc2[C@@H]1CC1CCCCC1 | > 100 µM | 11.9% | > 100 µM |
| CC[C@H](C)C(=O)N1CCn2cc(-c3ccccc3)nc2[C@H]1CC(C)C | 85.8 µM | 1.1% | 84.4 µM |
| CC(C)[C@H](N)C(=O)N1CCn2cc(-c3ccccc3)nc2[C@@H]1CC1CCCCC1 | 83 µM | 21.7% | 40.3 µM |
| CN[C@@H](CS)C(=O)N1CCn2cc(-c3ccccc3)nc2[C@@H]1CC1CCCCC1 | 27.8 µM | 30% | 24 µM |
| CSCC[C@H](N)C(=O)N1CCn2cc(-c3ccccc3)nc2[C@@H]1CC1CCCCC1 | > 100 µM | 12.4% | 42 µM |
| C[C@@H](O)[C@H](N)C(=O)N1CCn2cc(-c3ccccc3)nc2[C@@H]1CC1CCCCC1 | > 100 µM | 10.7% | > 100 µM |
| O=C([C@@H]1CCCN1)N1CCn2cc(-c3ccccc3)nc2[C@@H]1CC1CCCCC1 | 63.4 µM | 14.2% | 27.4 µM |
| CN[C@@H](CS)C(=O)N1CCn2cc(-c3ccccc3)nc2[C@@H]1C(C)C | > 100 µM | 11.5% | 45 µM |
| N[C@@H](Cc1c[nH]cn1)C(=O)N1CCn2cc(-c3ccccc3)nc2[C@@H]1CC1CCCCC1 | > 100 µM | 24.7% | 91.9 µM |
| C[C@H](O)C(=O)N1CCn2cc(-c3ccccc3)nc2[C@@H]1CC1CCCCC1 | 56.3 µM | 22.5% | > 100 µM |
| N[C@@H](Cc1ccccc1)C(=O)N1CCn2cc(-c3ccccc3)nc2[C@@H]1CC1CCCCC1 | 25.5 µM | 21.2% | 30.1 µM |
| CC[C@H](C)C(=O)N1CCn2cc(-c3ccccc3)nc2[C@@H]1CC1CCCCC1 | 79 µM | 47.1% | 27.4 µM |
| CC(C)C[C@H]1c2nc(-c3ccccc3)cn2CCN1C(=O)[C@@H](N)CS | 91.9 µM | 25.3% | 35.2 µM |
| N=C(N)NCCC[C@H](N)C(=O)N1CCn2cc(-c3ccccc3)nc2[C@@H]1CC1CCCCC1 | > 100 µM | 6.2% | > 100 µM |
| CC(C)[C@H]1c2nc(-c3ccccc3)cn2CCN1C(=O)[C@@H](N)CS | > 100 µM | 33.9% | 65.7 µM |
| CC[C@H](C)C(=O)N1CCn2cc(-c3ccccc3)nc2[C@H]1C(C)C | > 100 µM | 11.8% | > 100 µM |
| C[C@@H]1c2nc(-c3ccccc3)cn2CCN1C(=O)[C@@H](N)CS | > 100 µM | 6% | > 100 µM |
| N[C@@H](CC(=O)O)C(=O)N1CCn2cc(-c3ccccc3)nc2[C@@H]1CC1CCCCC1 | > 100 µM | 10.2% | > 100 µM |
| CN[C@@H](CS)C(=O)N1CCn2cc(-c3ccccc3)nc2[C@H]1C(C)C | > 100 µM | 30.5% | > 100 µM |
| C[C@H]1c2nc(-c3ccccc3)cn2CCN1C(=O)[C@@H](N)CS | > 100 µM | 24.4% | > 100 µM |
| CN[C@@H](CS)C(=O)N1CCn2cc(-c3ccccc3)nc2[C@H]1CC(C)C | 59.3 µM | 13.2% | > 100 µM |
| C[C@@H](CS)C(=O)N1CCn2cc(-c3ccccc3)nc2[C@@H]1CC1CCCCC1 | > 100 µM | 25.6% | 33.1 µM |
| O=C(CCS)N1CCn2cc(-c3ccccc3)nc2[C@@H]1CC1CCCCC1 | > 100 µM | 19.8% | 29.1 µM |
| CC(C)C(=O)N1CCn2cc(-c3ccccc3)nc2[C@@H]1CC1CCCCC1 | > 100 µM | 44.2% | 42.3 µM |
| N[C@@H](Cc1c[nH]c2ccccc12)C(=O)N1CCn2cc(-c3ccccc3)nc2[C@@H]1CC1CCCCC1 | 15.6 µM | 7.4% | 20.6 µM |
| CC(C)[C@@H]1c2nc(-c3ccccc3)cn2CCN1C(=O)[C@@H](N)CS | > 100 µM | 48.4% | 62.7 µM |

| Structure (SMILES) | IC50 [1] | inhibition [2] | IC50 [3] |
| --- | --- | --- | --- |
| CC(C)C(=O)N1CCn2cc(-c3ccccc3)nc2[C@@H]1C(C)C | > 100 µM | 9.9% | > 100 µM |
| CC[C@@H](C)[C@H](N)C(=O)N1CCn2cc(-c3ccccc3)nc2[C@H]1CC(C)C | > 100 µM | 6.5% | > 100 µM |
| CC(C)C[C@@H]1c2nc(-c3ccccc3)cn2CCN1C(=O)[C@@H](N)CO | > 100 µM | 4% | > 100 µM |
| CC(C)C[C@H](N)C(=O)N1CCn2cc(-c3ccccc3)nc2[C@@H]1CC1CCCCC1 | 33.5 µM | 15.9% | 55.4 µM |
| CC[C@@H](C)[C@H](N)C(=O)N1CCn2cc(-c3ccccc3)nc2[C@H]1C(C)C | 97.2 µM | 0.96% | > 100 µM |
| C[C@H](N)C(=O)N1CCn2cc(-c3ccccc3)nc2[C@@H]1CC1CCCCC1 | 95.9 µM | 17.1% | 35.5 µM |
| CC[C@@H](C)[C@H](N)C(=O)N1CCn2cc(-c3ccccc3)nc2[C@@H]1C(C)C | > 100 µM | 1.8% | > 100 µM |
| CCN(CC)[C@@H](CS)C(=O)N1CCn2cc(-c3ccccc3)nc2[C@@H]1CC1CCCCC1 | > 100 µM | 24.2% | > 100 µM |
| CC(C)C[C@@H]1c2nc(-c3ccccc3)cn2CCN1C(=O)[C@@H](N)Cc1ccc(O)cc1 | > 100 µM | 3.7% | > 100 µM |
| CC[C@H](C)C(=O)N1CCn2cc(-c3ccccc3)nc2[C@@H]1C(C)C | > 100 µM | 12.9% | > 100 µM |
| N[C@@H](CS)C(=O)N1CCn2cc(-c3ccccc3)nc2[C@@H]1Cc1ccccc1 | 19.8 µM | 22.9% | 45.2 µM |
| CC(C)[C@H]1c2nc(-c3ccccc3)cn2CCN1C(=O)[C@@H](N)Cc1ccc(O)cc1 | > 100 µM | 6.6% | > 100 µM |
| CC(C)[C@H]1c2nc(-c3ccccc3)cn2CCN1C(=O)[C@@H](N)CCCCN | > 100 µM | 5.3% | > 100 µM |
| NCC(=O)N1CCn2cc(-c3ccccc3)nc2[C@@H]1CC1CCCCC1 | > 100 µM | 21.9% | 19.3 µM |
| NC(=O)C[C@H](N)C(=O)N1CCn2cc(-c3ccccc3)nc2[C@@H]1CC1CCCCC1 | > 100 µM | 19.8% | > 100 µM |
| CC(C)[C@@H]1c2nc(-c3ccccc3)cn2CCN1C(=O)[C@@H](N)Cc1ccc(O)cc1 | 97.6 µM | 18% | > 100 µM |
| N[C@@H](CS)C(=O)N1CCn2cc(-c3ccccc3)nc2[C@H]1Cc1ccccc1 | 20 µM | 19.5% | 25.8 µM |
| CC(C)[C@@H]1c2nc(-c3ccccc3)cn2CCN1C(=O)[C@@H](N)CO | > 100 µM | 9.5% | > 100 µM |
| CC(C)C(=O)N1CCn2cc(-c3ccccc3)nc2[C@H]1C(C)C | > 100 µM | 14.4% | > 100 µM |
| NCCCC[C@H](N)C(=O)N1CCn2cc(-c3ccccc3)nc2[C@@H]1CC1CCCCC1 | > 100 µM | 36.8% | > 100 µM |
| CC(C)C[C@@H]1c2nc(-c3ccccc3)cn2CCN1C(=O)C(C)C | > 100 µM | 2.6% | > 100 µM |
| NC(=O)CC[C@H](N)C(=O)N1CCn2cc(-c3ccccc3)nc2[C@@H]1CC1CCCCC1 | > 100 µM | 18.5% | 87.2 µM |
| N[C@@H](CO)C(=O)N1CCn2cc(-c3ccccc3)nc2[C@@H]1CC1CCCCC1 | > 100 µM | 29.3% | 78.4 µM |
| CC(C)C[C@@H]1c2nc(-c3ccccc3)cn2CCN1C(=O)[C@@H](N)CCCCN | > 100 µM | 1.3% | > 100 µM |
| CC(C)[C@@H]1c2nc(-c3ccccc3)cn2CCN1C(=O)[C@@H](N)CCCCN | > 100 µM | 11.7% | > 100 µM |
| N[C@@H](CCC(=O)O)C(=O)N1CCn2cc(-c3ccccc3)nc2[C@@H]1CC1CCCCC1 | > 100 µM | 16.2% | > 100 µM |
| CC(C)[C@H]1c2nc(-c3ccccc3)cn2CCN1C(=O)[C@@H](N)CO | > 100 µM | 2.8% | > 100 µM |
